Laboratory results published in ChEMBL document CHEMBL1146380, “Synthesis, antimicrobial activity, and QSAR studies of furan-3-carboxamides” (2007).
In brackets after ≈: the same amount, converted by molar mass. Activity calls are given as the source filed them. The calls are words filed in the database; no cut-off is given here.

Experiments:
[1] = tested on: Candida albicans; test: Antimicrobial activity against Candida albicans ATCC 44373 by broth microdilution method; assay type: functional
Summary of the method: (§1)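 Yeasts grown on potato dextrose agar. Inoculum was standardized by McFarland turbidity as for bacteria, into RPMI 1640 broth (M27-A2). DMSO-dissolved compound was tested in twofold dilutions from 320 to 1.25 at 35 °C for 24 h, in duplicate. MIC was the lowest concentration completely inhibiting visible growth. Fungicidal concentration was read by subculturing 20 µL from clear wells on Sabouraud dextrose agar at 35 °C.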

[2] = tested on: Candida dubliniensis; test: Antimicrobial activity against Candida dubliniensis CBS 7987 by broth microdilution method; assay type: functional; summary of the method: as §1
[3] = tested on: Nakaseomyces glabratus; test: Antimicrobial activity against Candida glabrata […] by broth microdilution method; assay type: functional; summary of the method: as §1
[4] = tested on: Cryptococcus deneoformans; test: Antimicrobial activity against Cryptococcus neoformans var.neoformans serotype D ATCC 28952 by broth microdilution method; assay type: functional
Summary of the method: (§2)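 Organism grown on potato dextrose agar, with turbidity-standardized inoculum in RPMI 1640 broth (M27-A2). DMSO-dissolved compound was tested in twofold dilutions from 320 to 1.25 at 35 °C, incubated up to 72 h, in duplicate. MIC was the lowest concentration with no visible growth. Cidal concentration was read by subculturing 20 µL from clear wells on Sabouraud dextrose agar, incubated for the same period.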

[5] = tested on: Saccharomyces cerevisiae; test: Antimicrobial activity against Saccharomyces cerevisiae ATCC 2601 by broth microdilution method; assay type: functional; summary of the method: as §2
[6] = tested on: Staphylococcus aureus; test: Antimicrobial activity against Staphylococcus aureus ATCC 25923 by broth microdilution method; assay type: functional; details: for MBC: read-out: MFC
Summary of the method: (§3)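 Bacteria grown overnight on Mueller–Hinton agar. Colonies were suspended in saline to McFarland turbidity (about 10^8 cfu/mL), diluted 1:100 in saline, then 1:20 in Mueller–Hinton broth, giving 5 · 10^4 cfu/mL per well. DMSO-dissolved compound was tested in twofold dilutions from 320 to 1.25 at 35 °C for 24 h. MIC was the lowest concentration with no visible turbidity (M7-A4). Bactericidal concentration was read by subculturing clear wells on Mueller–Hinton agar.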

[7] = tested on: Klebsiella pneumoniae; test: Antimicrobial activity against Klebsiella pneumoniae ATCC 1003 by broth microdilution method; assay type: functional; details: for MBC: read-out: MFC; summary of the method: as §3
[8] = tested on: Escherichia coli; test: Antimicrobial activity against Escherichia coli ATCC 25922 by broth microdilution method; assay type: functional; summary of the method: as §3
[9] = (§4) Antimicrobial activity against Salmonella setubal ATCC 19196 by broth microdilution method; assay type: functional, Salmonella enterica subsp. enterica serovar Setubal; details: Salmonella enterica; summary of the method: as §3
[10] = tested on: Salmonella enterica subsp. enterica serovar Setubal; test: as §4; assay type: functional; summary of the method: as §3
[11] = tested on: Prototheca zopfii; test: Antimicrobial activity against Prototheca zopfii by broth microdilution method; assay type: functional; summary of the method: as §2
[12] = tested on: Pseudomonas aeruginosa; test: Antimicrobial activity against Pseudomonas aeruginosa ATCC 27853 by broth microdilution method; assay type: functional; summary of the method: as §3
[13] = tested on: Rhizopus arrhizus; test: Antimicrobial activity against Rhizopus oryzae isolate by broth microdilution method; assay type: functional
[14] = tested on: Sporothrix schenckii; test: Antimicrobial activity against Sporothrix schenckii ATCC 1146 by broth microdilution method; assay type: functional
[15] = tested on: Fusarium solani; test: Antimicrobial activity against Fusarium solani isolate by broth microdilution method; assay type: functional
[16] = tested on: Aspergillus fumigatus; test: Antimicrobial activity against Aspergillus fumigatus isolate by broth microdilution method; assay type: functional
[17] = tested on: Aspergillus flavus; test: Antimicrobial activity against Aspergillus flavus isolate by broth microdilution method; assay type: functional
[18] = tested on: Aspergillus niger; test: Antimicrobial activity against Aspergillus niger isolate by broth microdilution method; assay type: functional
[19] = tested on: Aspergillus terreus; test: Antimicrobial activity against Aspergillus terreus isolate by broth microdilution method; assay type: functional
[20] = tested on: Scedosporium boydii; test: Antimicrobial activity against Pseudallescheria boydii isolate by broth microdilution method; assay type: functional

SMILES: Cc1ccc(S(=O)(=O)NNC(=O)c2ccoc2)cc1
- Activity [1]: inactive
- Activity [2]: inactive
- Activity [3]: inactive
- MFC [4]: 320 µg/mL (≈ 1140 µM)
- MIC [4]: 320 µg/mL (≈ 1140 µM)
- MFC [5]: 320 µg/mL (≈ 1140 µM)
- MIC [5]: 160 µg/mL (≈ 571 µM)
- Activity [6]: inactive
- MIC [6]: 320 µg/mL (≈ 1140 µM)
- Activity [7]: inactive
- MIC [7]: 320 µg/mL (≈ 1140 µM)
- Activity [8]: inactive
- MIC [8]: 320 µg/mL (≈ 1140 µM)
- MIC [9]: 320 µg/mL (≈ 1140 µM)
- Activity [10]: inactive
- Activity [11]: inactive
- MIC [11]: 320 µg/mL (≈ 1140 µM)
- MBC [12]: 320 µg/mL (≈ 1140 µM)
- MIC [12]: 160 µg/mL (≈ 571 µM)
- Activity [13]: inactive
- MIC [13]: 320 µg/mL (≈ 1140 µM)
- Activity [14]: inactive
- MIC [14]: 160 µg/mL (≈ 571 µM)
- Activity [15]: inactive
- MIC [15]: 320 µg/mL (≈ 1140 µM)
- MFC [16]: 320 µg/mL (≈ 1140 µM)
- MIC [16]: 320 µg/mL (≈ 1140 µM)
- Activity [17]: inactive
- MIC [17]: 320 µg/mL (≈ 1140 µM)
- Activity [18]: inactive
- Activity [19]: inactive
- MIC [19]: 320 µg/mL (≈ 1140 µM)
- MFC [20]: 160 µg/mL (≈ 571 µM)
- MIC [20]: 160 µg/mL (≈ 571 µM)

SMILES: CN(C)C(=O)c1ccoc1
- Activity [1]: inactive
- Activity [2]: inactive
- Activity [3]: inactive
- Activity [4]: inactive
- MIC [4]: 320 µg/mL (≈ 2300 µM)
- MIC [5]: inactive
- Activity [6]: inactive
- MIC [6]: 320 µg/mL (≈ 2300 µM)
- Activity [7]: inactive
- MIC [7]: 320 µg/mL (≈ 2300 µM)
- Activity [8]: inactive
- MIC [9]: 320 µg/mL (≈ 2300 µM)
- Activity [10]: inactive
- Activity [11]: inactive
- MIC [11]: 320 µg/mL (≈ 2300 µM)
- Activity [12]: inactive
- MIC [12]: 320 µg/mL (≈ 2300 µM)
- MFC [13]: 320 µg/mL (≈ 2300 µM)
- MIC [13]: 320 µg/mL (≈ 2300 µM)
- MFC [14]: 320 µg/mL (≈ 2300 µM)
- MIC [14]: 160 µg/mL (≈ 1150 µM)
- Activity [15]: inactive
- Activity [16]: inactive
- Activity [17]: inactive
- Activity [18]: inactive
- MIC [18]: 320 µg/mL (≈ 2300 µM)
- Activity [19]: inactive
- MFC [20]: 320 µg/mL (≈ 2300 µM)
- MIC [20]: 160 µg/mL (≈ 1150 µM)

SMILES: NS(=O)(=O)c1ccc(NC(=O)c2ccoc2)cc1
- Activity [1]: inactive
- Activity [2]: inactive
- Activity [3]: inactive
- Activity [4]: inactive
- Activity [5]: inactive
- Activity [6]: inactive
- MIC [7]: 20 µg/mL (≈ 75.1 µM)
- MBC [7]: 320 µg/mL (≈ 1200 µM)
- Activity [8]: inactive
- MIC [9]: 160 µg/mL (≈ 601 µM)
- Activity [10]: inactive
- Activity [11]: inactive
- Activity [12]: inactive
- Activity [13]: inactive
- Activity [14]: inactive
- Activity [15]: inactive
- Activity [16]: inactive
- MFC [17]: 320 µg/mL (≈ 1200 µM)
- MIC [17]: 320 µg/mL (≈ 1200 µM)
- MFC [18]: 320 µg/mL (≈ 1200 µM)
- MIC [18]: 320 µg/mL (≈ 1200 µM)
- Activity [19]: inactive
- Activity [20]: inactive

SMILES: O=C(NCCC1CCN(Cc2ccccc2)CC1)c1ccoc1
- MFC [1]: 320 µg/mL (≈ 1020 µM)
- MIC [1]: 160 µg/mL (≈ 512 µM)
- MFC [2]: 160 µg/mL (≈ 512 µM)
- MIC [2]: 160 µg/mL (≈ 512 µM)
- MFC [3]: 320 µg/mL (≈ 1020 µM)
- MIC [3]: 320 µg/mL (≈ 1020 µM)
- Activity [4]: inactive
- MIC [4]: 320 µg/mL (≈ 1020 µM)
- MFC [5]: 160 µg/mL (≈ 512 µM)
- MIC [5]: 80 µg/mL (≈ 256 µM)
- MIC [6]: 40 µg/mL (≈ 128 µM)
- MBC [6]: 160 µg/mL (≈ 512 µM)
- MIC [7]: 160 µg/mL (≈ 512 µM)
- MBC [7]: 320 µg/mL (≈ 1020 µM)
- MBC [8]: 320 µg/mL (≈ 1020 µM)
- MIC [8]: 160 µg/mL (≈ 512 µM)
- MIC [9]: 320 µg/mL (≈ 1020 µM)
- Activity [10]: inactive
- MFC [11]: 320 µg/mL (≈ 1020 µM)
- MIC [11]: 320 µg/mL (≈ 1020 µM)
- Activity [12]: inactive
- MIC [12]: 20 µg/mL (≈ 64 µM)
- Activity [13]: inactive
- MIC [13]: 320 µg/mL (≈ 1020 µM)
- Activity [14]: inactive
- MIC [14]: 20 µg/mL (≈ 64 µM)
- Activity [15]: inactive
- MIC [15]: 320 µg/mL (≈ 1020 µM)
- Activity [16]: inactive
- MIC [16]: 320 µg/mL (≈ 1020 µM)
- Activity [17]: inactive
- MIC [17]: 320 µg/mL (≈ 1020 µM)
- Activity [18]: inactive
- MIC [18]: 320 µg/mL (≈ 1020 µM)
- Activity [19]: inactive
- MIC [19]: 320 µg/mL (≈ 1020 µM)
- MFC [20]: 80 µg/mL (≈ 256 µM)
- MIC [20]: 40 µg/mL (≈ 128 µM)

SMILES: N=C(NC(=O)c1ccoc1)c1ccccc1
- Activity [1]: inactive
- Activity [2]: inactive
- Activity [3]: inactive
- MFC [4]: 320 µg/mL (≈ 1490 µM)
- MIC [4]: 160 µg/mL (≈ 747 µM)
- Activity [5]: inactive
- Activity [6]: inactive
- MIC [6]: 320 µg/mL (≈ 1490 µM)
- Activity [7]: inactive
- MIC [7]: 320 µg/mL (≈ 1490 µM)
- Activity [8]: inactive
- MIC [8]: 320 µg/mL (≈ 1490 µM)
- MIC [9]: 320 µg/mL (≈ 1490 µM)
- Activity [10]: inactive
- MFC [11]: 320 µg/mL (≈ 1490 µM)
- MIC [11]: 160 µg/mL (≈ 747 µM)
- Activity [12]: inactive
- MIC [12]: 320 µg/mL (≈ 1490 µM)
- MFC [13]: 320 µg/mL (≈ 1490 µM)
- MIC [13]: 320 µg/mL (≈ 1490 µM)
- MFC [14]: 320 µg/mL (≈ 1490 µM)
- MIC [14]: 320 µg/mL (≈ 1490 µM)
- Activity [15]: inactive
- MIC [15]: 320 µg/mL (≈ 1490 µM)
- MFC [16]: 320 µg/mL (≈ 1490 µM)
- MIC [16]: 320 µg/mL (≈ 1490 µM)
- Activity [17]: inactive
- Activity [18]: inactive
- MIC [18]: 320 µg/mL (≈ 1490 µM)
- MFC [19]: 320 µg/mL (≈ 1490 µM)
- MIC [19]: 320 µg/mL (≈ 1490 µM)
- MFC [20]: 160 µg/mL (≈ 747 µM)
- MIC [20]: 160 µg/mL (≈ 747 µM)

SMILES: O=C(NCc1ccncc1)c1ccoc1
- Activity [1]: inactive
- MFC [2]: 320 µg/mL (≈ 1580 µM)
- MIC [2]: 320 µg/mL (≈ 1580 µM)
- Activity [3]: inactive
- MFC [4]: 320 µg/mL (≈ 1580 µM)
- MIC [4]: 320 µg/mL (≈ 1580 µM)
- Activity [5]: inactive
- MIC [6]: 80 µg/mL (≈ 396 µM)
- MBC [6]: 320 µg/mL (≈ 1580 µM)
- Activity [7]: inactive
- MIC [7]: 320 µg/mL (≈ 1580 µM)
- Activity [8]: inactive
- MIC [8]: 320 µg/mL (≈ 1580 µM)
- MIC [9]: 320 µg/mL (≈ 1580 µM)
- Activity [10]: inactive
- MFC [11]: 160 µg/mL (≈ 791 µM)
- MIC [11]: 160 µg/mL (≈ 791 µM)
- Activity [12]: inactive
- MIC [12]: 320 µg/mL (≈ 1580 µM)
- MFC [13]: 320 µg/mL (≈ 1580 µM)
- MIC [13]: 320 µg/mL (≈ 1580 µM)
- MFC [14]: 320 µg/mL (≈ 1580 µM)
- MIC [14]: 320 µg/mL (≈ 1580 µM)
- Activity [15]: inactive
- MIC [15]: 320 µg/mL (≈ 1580 µM)
- Activity [16]: inactive
- MIC [16]: 320 µg/mL (≈ 1580 µM)
- Activity [17]: inactive
- MFC [18]: 320 µg/mL (≈ 1580 µM)
- MIC [18]: 320 µg/mL (≈ 1580 µM)
- MFC [19]: 320 µg/mL (≈ 1580 µM)
- MIC [19]: 320 µg/mL (≈ 1580 µM)
- MFC [20]: 320 µg/mL (≈ 1580 µM)
- MIC [20]: 320 µg/mL (≈ 1580 µM)
